From ChEMBL document CHEMBL4304745, “On the Process of Discovering Leads That Target the Heparin-Binding Site of Neutrophil Elastase in the Sputum of Cystic Fibrosis Patients” (J Med Chem, 2019)
Activity calls are given as the source filed them. No cut-off for these calls is given here.

How the values were obtained:
[1] = target: T1, Neutrophil elastase (Homo sapiens, UniProt P08246); assay: Inhibition of human neutrophil elastase using S1384 as substrate preincubated for 5 mins followed by substrate addition
T1 sequence (P08246 whole entry): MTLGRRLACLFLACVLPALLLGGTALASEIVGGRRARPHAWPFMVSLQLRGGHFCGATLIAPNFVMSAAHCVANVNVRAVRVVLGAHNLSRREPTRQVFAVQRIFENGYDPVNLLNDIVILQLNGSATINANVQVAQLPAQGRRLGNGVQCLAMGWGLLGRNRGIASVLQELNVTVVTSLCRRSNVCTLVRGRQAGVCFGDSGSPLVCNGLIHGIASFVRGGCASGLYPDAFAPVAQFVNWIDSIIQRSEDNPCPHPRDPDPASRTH

[2] = tested on: Plasma; assay: Anticoagulant activity in human plasma assessed as concentration required to double the activated partial thromboplastin time measured after 5 mins; format: ADME, cell-free
Method in brief: (§1)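 Clotting times (APTT and PT) measured in human plasma over a range of compound concentrations. The value is the concentration needed to double each clotting time.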

[3] = tested on: Plasma; assay: Anticoagulant activity in human plasma assessed as concentration required to double the prothrombin time measured after 5 mins; format: ADME, cell-free; method in brief: as §1
[4] = target: T2, Neutrophil elastase (Homo sapiens) (UniProt P08246); assay: Inhibition of human neutrophil elastase assessed as reduction in elastin-congo red hydrolysis preincubated for 30 mins followed by elastin-congo red addition measured after 48 hrs
T2 sequence (whole entry): T1 sequence (P08246 whole entry)
Method in brief: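 Elastin-congo red hydrolysis by HNE at pH 8. Congo red released by elastin degradation is quantified by absorbance at 497 nm. Run in triplicate; error bars are one standard deviation.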

[5] = species on record: Homo sapiens; assay: Selectivity ratio of IC50 for plasmin (unknown origin) to IC50 for human neutrophil elastase
[6] = Solubility of the compound in water; format: physicochemical
[7] = target: T3, Cathepsin G (Homo sapiens, UniProt P08311); assay: Inhibition of human leukocyte cathepsin G using S7388 as substrate preincubated for 5 mins followed by substrate addition
T3 sequence (P08311 whole entry): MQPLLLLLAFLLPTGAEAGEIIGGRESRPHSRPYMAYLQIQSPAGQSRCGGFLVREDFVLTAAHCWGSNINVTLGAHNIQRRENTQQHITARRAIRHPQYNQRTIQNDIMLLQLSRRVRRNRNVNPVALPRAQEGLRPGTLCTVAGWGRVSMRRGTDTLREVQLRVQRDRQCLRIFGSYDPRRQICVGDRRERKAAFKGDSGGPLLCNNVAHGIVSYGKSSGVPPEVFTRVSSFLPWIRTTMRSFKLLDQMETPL

[8] = target: T2, Neutrophil elastase (Homo sapiens); assay: Inhibition of neutrophil elastase in cystic fibrosis patient-derived sputum at 2 mM using S1384 as substrate measured after 2 hrs in presence of DNAse1 and 400 mM NaCl; format: tissue-based
Method in brief: (§2)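 Sputum from cystic fibrosis patients is cleared of insoluble debris by centrifugation and treated with DNase. HNE activity is then read by chromogenic substrate hydrolysis across increasing compound concentrations, up to about 2 mM.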

[9] = target: Prothrombin (Homo sapiens, UniProt P00734); assay: Inhibition of thrombin (unknown origin) using spectrozyme as substrate preincubated for 5 mins followed by substrate addition
[10] = tested on: Plasma; assay: Anticoagulant activity in human plasma assessed as effect on activated partial thromboplastin time at 855 uM measured after 5 mins; format: ADME, cell-free
Method in brief: (§3)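 APTT and PT recorded in human plasma with compound present at concentrations up to 855 µM. The read-out is the change in clotting time relative to untreated plasma.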

[11] = target: T2, Neutrophil elastase (Homo sapiens); assay: Inhibition of neutrophil elastase in cystic fibrosis patient-derived sputum at 2 mM using S1384 as substrate measured after 2 hrs in presence of DNAse1 and 150 mM NaCl; format: tissue-based; method in brief: as §2
[12] = target: T2, Neutrophil elastase (Homo sapiens); assay: Inhibition of neutrophil elastase in cystic fibrosis patient-derived sputum up to 250 using S1384 as substrate measured after 2 hrs in presence of DNAse1 and 150 mM NaCl; format: tissue-based
[13] = species on record: Homo sapiens; assay: Selectivity ratio of IC50 for factor 10a (unknown origin) to IC50 for human neutrophil elastase
[14] = target: T2, Neutrophil elastase (Homo sapiens); assay: Inhibition of neutrophil elastase in cystic fibrosis patient-derived sputum 2 mM using S1384 as substrate measured after 2 hrs; format: tissue-based
[15] = target: Coagulation factor X (Homo sapiens, UniProt P00742); assay: Inhibition of factor 10a (unknown origin) using spectrozyme as substrate preincubated for 5 mins followed by substrate addition
[16] = target: T2, Neutrophil elastase (Homo sapiens); assay: Inhibition of neutrophil elastase in cystic fibrosis patient-derived sputum using S1384 as substrate measured after 2 hrs in presence of DNAse1 and 150 mM NaCl; format: tissue-based; method in brief: as §2
[17] = target: T4, Myeloblastin (Homo sapiens, UniProt P24158); assay: Inhibition of human neutrophil proteinase 3 using M4765 as substrate preincubated for 5 mins followed by substrate addition
T4 sequence (P24158 whole entry): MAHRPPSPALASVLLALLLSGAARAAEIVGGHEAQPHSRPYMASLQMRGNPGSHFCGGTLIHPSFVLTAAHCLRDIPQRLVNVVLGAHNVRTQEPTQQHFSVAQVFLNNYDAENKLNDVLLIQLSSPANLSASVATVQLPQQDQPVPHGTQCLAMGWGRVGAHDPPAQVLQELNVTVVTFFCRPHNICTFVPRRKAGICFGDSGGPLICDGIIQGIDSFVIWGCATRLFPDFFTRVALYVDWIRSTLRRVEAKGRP

[18] = species on record: Homo sapiens; assay: Selectivity ratio of IC50 for factor 11 (unknown origin) to IC50 for human neutrophil elastase
[19] = tested on: Plasma; assay: Anticoagulant activity in human plasma assessed as effect on prothrombin time at 855 uM measured after 5 mins; format: ADME, cell-free; method in brief: as §3
[20] = species on record: Homo sapiens; assay: Selectivity ratio of IC50 for thrombin (unknown origin) to IC50 for human neutrophil elastase
[21] = target: T2, Neutrophil elastase (Homo sapiens); assay: Mixed type inhibition of human neutrophil elastase assessed as increase in Km for substrate at 1000 uM using varying levels of S1384 as substrate by Michaelis-Menten plot analysis relative to control
[22] = target: T2, Neutrophil elastase (Homo sapiens); assay: Mixed type inhibition of human neutrophil elastase assessed as decrease in Vmax for substrate at 1000 uM using varying levels of S1384 as substrate by Michaelis-Menten plot analysis relative to control
[23] = target: Plasminogen (Homo sapiens, UniProt P00747); assay: Inhibition of plasmin (unknown origin) using spectrozyme as substrate preincubated for 5 mins followed by substrate addition
[24] = target: Coagulation factor XI (Homo sapiens, UniProt P03951); assay: Inhibition of factor 11a (unknown origin) using S-2366 as substrate preincubated for 5 mins followed by substrate addition
[25] = compound: O=c1cc(-c2ccc(OS(=O)(=O)O)cc2)oc2cc(OS(=O)(=O)O)cc(OCc3cccc(COc4cc(OS(=O)(=O)O)cc5oc(-c6ccc(OS(=O)(=O)O)cc6)cc(=O)c45)n3)c12; assay: Mixed type inhibition of human neutrophil elastase assessed as Km for substrate at 1000 uM using varying levels of S1384 as substrate by Michaelis-Menten plot analysis (reference value: 650 +/- 24 uM)
[26] = compound: O=c1cc(-c2ccc(OS(=O)(=O)O)cc2)oc2cc(OS(=O)(=O)O)cc(OCc3cccc(COc4cc(OS(=O)(=O)O)cc5oc(-c6ccc(OS(=O)(=O)O)cc6)cc(=O)c45)n3)c12; assay: Mixed type inhibition of human neutrophil elastase assessed as Vmax for substrate at 250 uM using varying levels of S1384 as substrate by Michaelis-Menten plot analysis (reference value: 40.1 +/- 0.5 mAU/min)
[27] = compound: O=c1cc(-c2ccc(OS(=O)(=O)O)cc2)oc2cc(OS(=O)(=O)O)cc(OCc3cccc(COc4cc(OS(=O)(=O)O)cc5oc(-c6ccc(OS(=O)(=O)O)cc6)cc(=O)c45)n3)c12; assay: Mixed type inhibition of human neutrophil elastase assessed as Vmax for substrate at 750 uM using varying levels of S1384 as substrate by Michaelis-Menten plot analysis (reference value: 40.1 +/- 0.5 mAU/min)
[28] = compound: O=c1cc(-c2ccc(OS(=O)(=O)O)cc2)oc2cc(OS(=O)(=O)O)cc(OCc3cccc(COc4cc(OS(=O)(=O)O)cc5oc(-c6ccc(OS(=O)(=O)O)cc6)cc(=O)c45)n3)c12; assay: Mixed type inhibition of human neutrophil elastase assessed as Vmax for substrate at 1000 uM using varying levels of S1384 as substrate by Michaelis-Menten plot analysis (reference value: 40.1 +/- 0.5 mAU/min)
[29] = compound: O=c1cc(-c2ccc(OS(=O)(=O)O)cc2)oc2cc(OS(=O)(=O)O)cc(OCc3cccc(COc4cc(OS(=O)(=O)O)cc5oc(-c6ccc(OS(=O)(=O)O)cc6)cc(=O)c45)n3)c12; assay: Mixed type inhibition of human neutrophil elastase assessed as Vmax for substrate at 500 uM using varying levels of S1384 as substrate by Michaelis-Menten plot analysis (reference value: 40.1 +/- 0.5 mAU/min)
[30] = compound: O=c1cc(-c2ccc(OS(=O)(=O)O)cc2)oc2cc(OS(=O)(=O)O)cc(OCc3cccc(COc4cc(OS(=O)(=O)O)cc5oc(-c6ccc(OS(=O)(=O)O)cc6)cc(=O)c45)n3)c12; assay: Mixed type inhibition of human neutrophil elastase assessed as Km for substrate at 250 uM using varying levels of S1384 as substrate by Michaelis-Menten plot analysis (reference value: 650 +/- 24 uM)
[31] = compound: O=c1cc(-c2ccc(OS(=O)(=O)O)cc2)oc2cc(OS(=O)(=O)O)cc(OCc3cccc(COc4cc(OS(=O)(=O)O)cc5oc(-c6ccc(OS(=O)(=O)O)cc6)cc(=O)c45)n3)c12; assay: Mixed type inhibition of human neutrophil elastase assessed as Km for substrate at 750 uM using varying levels of S1384 as substrate by Michaelis-Menten plot analysis (reference value: 650 +/- 24 uM)
[32] = compound: O=c1cc(-c2ccc(OS(=O)(=O)O)cc2)oc2cc(OS(=O)(=O)O)cc(OCc3cccc(COc4cc(OS(=O)(=O)O)cc5oc(-c6ccc(OS(=O)(=O)O)cc6)cc(=O)c45)n3)c12; assay: Mixed type inhibition of human neutrophil elastase assessed as Km for substrate at 500 uM using varying levels of S1384 as substrate by Michaelis-Menten plot analysis (reference value: 650 +/- 24 uM)

Coagulation factor XI, sequence (P03951 19-387 limits assumed): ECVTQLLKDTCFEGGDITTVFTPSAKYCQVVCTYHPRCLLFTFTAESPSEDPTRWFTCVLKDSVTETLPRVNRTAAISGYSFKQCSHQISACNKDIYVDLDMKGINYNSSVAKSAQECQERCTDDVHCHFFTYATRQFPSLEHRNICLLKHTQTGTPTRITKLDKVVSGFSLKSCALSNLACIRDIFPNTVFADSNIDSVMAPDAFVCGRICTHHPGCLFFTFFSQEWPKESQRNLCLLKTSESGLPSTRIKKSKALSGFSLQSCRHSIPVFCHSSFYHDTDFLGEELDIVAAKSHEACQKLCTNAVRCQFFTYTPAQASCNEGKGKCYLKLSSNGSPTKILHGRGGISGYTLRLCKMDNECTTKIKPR
Coagulation factor XI, sequence (P03951 388-625 limits assumed): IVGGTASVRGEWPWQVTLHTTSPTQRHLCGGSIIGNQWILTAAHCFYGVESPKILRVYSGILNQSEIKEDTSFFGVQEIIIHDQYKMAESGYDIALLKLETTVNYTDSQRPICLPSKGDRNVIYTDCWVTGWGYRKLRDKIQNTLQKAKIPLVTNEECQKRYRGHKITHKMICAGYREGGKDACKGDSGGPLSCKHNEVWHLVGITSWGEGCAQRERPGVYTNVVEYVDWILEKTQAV
Plasminogen, sequence (P00747 97-580 limits assumed): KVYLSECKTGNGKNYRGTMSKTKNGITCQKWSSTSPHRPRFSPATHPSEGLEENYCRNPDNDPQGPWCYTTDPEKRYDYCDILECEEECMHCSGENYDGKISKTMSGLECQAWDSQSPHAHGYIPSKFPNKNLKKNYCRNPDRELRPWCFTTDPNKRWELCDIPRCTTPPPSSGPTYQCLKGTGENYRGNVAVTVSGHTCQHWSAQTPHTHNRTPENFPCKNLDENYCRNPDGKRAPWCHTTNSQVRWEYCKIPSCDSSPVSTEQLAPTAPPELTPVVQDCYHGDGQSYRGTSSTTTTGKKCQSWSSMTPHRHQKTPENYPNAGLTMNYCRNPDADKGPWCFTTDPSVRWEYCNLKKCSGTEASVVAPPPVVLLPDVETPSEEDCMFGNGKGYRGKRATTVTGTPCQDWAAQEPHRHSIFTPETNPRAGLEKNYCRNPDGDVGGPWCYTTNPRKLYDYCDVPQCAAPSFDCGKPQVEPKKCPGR
Plasminogen, sequence (P00747 581-810 limits assumed): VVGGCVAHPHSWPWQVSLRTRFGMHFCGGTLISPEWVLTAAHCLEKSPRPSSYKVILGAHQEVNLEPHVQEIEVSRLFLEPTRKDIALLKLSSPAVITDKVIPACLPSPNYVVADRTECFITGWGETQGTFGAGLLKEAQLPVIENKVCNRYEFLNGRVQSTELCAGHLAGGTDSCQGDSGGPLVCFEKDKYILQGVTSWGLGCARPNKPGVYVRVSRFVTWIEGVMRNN
Coagulation factor X, sequence (P00742 41-179 limits assumed): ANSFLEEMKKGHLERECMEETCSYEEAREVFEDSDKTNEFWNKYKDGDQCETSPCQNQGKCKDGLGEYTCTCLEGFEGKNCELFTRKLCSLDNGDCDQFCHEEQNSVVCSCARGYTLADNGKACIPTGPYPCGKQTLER
Coagulation factor X, sequence (P00742 235-488 limits assumed): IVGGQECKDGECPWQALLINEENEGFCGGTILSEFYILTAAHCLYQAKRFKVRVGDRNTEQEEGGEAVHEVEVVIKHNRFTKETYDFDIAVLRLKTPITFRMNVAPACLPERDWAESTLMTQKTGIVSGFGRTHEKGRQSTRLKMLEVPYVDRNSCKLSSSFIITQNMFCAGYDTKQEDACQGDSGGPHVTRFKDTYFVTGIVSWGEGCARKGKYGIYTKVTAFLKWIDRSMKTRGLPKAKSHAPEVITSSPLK

## O=c1c(OS(=O)(=O)O)c(-c2ccc(OS(=O)(=O)O)c(OS(=O)(=O)O)c2)oc2cc(OS(=O)(=O)O)cc(OCc3ccc(COc4cc(OS(=O)(=O)O)cc5oc(-c6ccc(OS(=O)(=O)O)c(OS(=O)(=O)O)c6)c(OS(=O)(=O)O)c(=O)c45)cc3)c12
[1]
  IC50: 230 nM

## O=C(OC[C@H]1O[C@@H](OC(=O)c2cc(OS(=O)(=O)[O-])c(O)c(OS(=O)(=O)[O-])c2)[C@H](OC(=O)c2cc(OS(=O)(=O)[O-])c(O)c(OS(=O)(=O)[O-])c2)[C@@H](OC(=O)c2cc(OS(=O)(=O)[O-])c(O)c(OS(=O)(=O)[O-])c2)[C@@H]1OC(=O)c1cc(OS(=O)(=O)[O-])c(O)c(OS(=O)(=O)[O-])c1)c1cc(OS(=O)(=O)[O-])c(O)c(OS(=O)(=O)[O-])c1.[Na+].[Na+].[Na+].[Na+].[Na+].[Na+].[Na+].[Na+].[Na+].[Na+] [sulfated pentagalloylglucoside]
[2]
  2aPTT: 49 µM
[3]
  2PT: 152 µM
[4]
  inhibition: Active
[1]
  IC50: 40 nM

## O=c1cc(-c2ccc(OS(=O)(=O)O)cc2)oc2cc(OS(=O)(=O)O)cc(OCc3cccc(COc4cc(OS(=O)(=O)O)cc5oc(-c6ccc(OS(=O)(=O)O)cc6)cc(=O)c45)c3)c12
[1]
  IC50: 157000 nM

## O=c1cc(-c2ccc(OS(=O)(=O)[O-])cc2)oc2cc(OS(=O)(=O)[O-])cc(OCc3cccc(COc4cc(OS(=O)(=O)[O-])cc5oc(-c6ccc(OS(=O)(=O)[O-])cc6)cc(=O)c45)n3)c12.[Na+].[Na+].[Na+].[Na+]
[5]
  Ratio IC50: > 50
[6]
  solubility: > 10000 µg/mL
[7]
  IC50: 1100 nM
[8]
  inhibition: Active
[9]
  inhibition (INH): Active
[10]
  Activity: Non-Toxic
[11]
  inhibition: 100%
[4]
  inhibition: Active
[12]
  inhibition: inactive
[13]
  Ratio IC50: > 50
[14]
  inhibition: inactive
[15]
  inhibition (INH): Active
[16]
  inhibition: Dose-dependent effect
[17]
  IC50: 54000 nM
[18]
  Ratio IC50: 28
[1]
  IC50: 690 nM
[19]
  Activity: Non-Toxic
[20]
  Ratio IC50: > 50
[21]
  fold change (FC): 3
[22]
  fold change (FC): 2.5
[23]
  inhibition (INH): Active
[24]
  inhibition (INH): Active

## O=c1c(OS(=O)(=O)O)c(-c2ccc(OS(=O)(=O)O)c(OS(=O)(=O)O)c2)oc2cc(OS(=O)(=O)O)cc(OCCOc3cc(-c4oc5cc(OS(=O)(=O)O)cc(OCCOc6cc(OS(=O)(=O)O)cc7oc(-c8ccc(OS(=O)(=O)O)c(OS(=O)(=O)O)c8)c(OS(=O)(=O)O)c(=O)c67)c5c(=O)c4OS(=O)(=O)O)ccc3OS(=O)(=O)O)c12
[1]
  IC50: 140 nM

B1: Neutrophil elastase (Homo sapiens), P08246 (protein)
chain: T1 sequence (P08246 whole entry)
[25]
  Km: 1670 µM
[26]
  Vmax: 38.6 mAU/min
[27]
  Vmax: 19 mAU/min
[28]
  Vmax: 15.3 mAU/min
[29]
  Vmax: 30.3 mAU/min
[30]
  Km: 908 µM
[31]
  Km: 1220 µM
[32]
  Km: 788 µM
